Data reported in ChEMBL document CHEMBL1781875, “Chemoenzymatic synthesis with lipase catalyzed resolution and evaluation of antitumor activity of (R/S)-2-[2-hydroxy-3-(4-phenylpiperazin-1-yl)propyl]-1H-pyrrolo[3,4-b]quinolin-3(2H)-one” (Eur J Med Chem, 2011).

Experiments:
SK-N-SH [1] = assay: Cytotoxicity against human SK-N-SH cells assessed as cell viability at 0.1 uM after 48 hrs by MTT assay relative to untreated control; format: functional; settings: read-out: Activity
How it was run: (§1)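 Exponentially growing cells seeded at 2.0 × 10⁴ per well in 24-well plates, drug-treated in triplicate for 48 h at 37 °C under 5% CO₂. MTT in RPMI-1640 was added, followed by 2–3 h at 37 °C. Formazan was dissolved in DMSO and OD read at 540 nm. Viability is given as % of untreated cells (100%), mean ± SEM of three determinations.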

A549 [2] = assay: Cytotoxicity against human A549 cells assessed as cell viability at1 uM after 48 hrs by MTT assay relative to untreated control; format: functional; how it was run: as §1
SK-N-SH [3] = assay: Cytotoxicity against human SK-N-SH cells assessed as cell viability at 1 uM after 48 hrs by MTT assay relative to untreated control; format: functional; settings: read-out: Activity; how it was run: as §1
SK-N-SH [4] = assay: Cytotoxicity against human SK-N-SH cells assessed as inhibition of cell growth after 48 hrs by MTT assay; format: functional, cell-based; how it was run: as §1
A549 [5] = assay: Cytotoxicity against human A549 cells assessed as cell viability at 5 uM after 48 hrs by MTT assay relative to untreated control; format: functional; settings: A549, 48 h, read-out: Activity; how it was run: as §1
SK-N-SH [6] = assay: Cytotoxicity against human SK-N-SH cells assessed as cell viability at 5 uM after 48 hrs by MTT assay relative to untreated control; format: functional; settings: read-out: Activity; how it was run: as §1
A549 [7] = assay: Cytotoxicity against human A549 cells assessed as cell viability at 0.1 uM after 48 hrs by MTT assay relative to untreated control; format: functional; settings: A549, 48 h, read-out: Activity; how it was run: as §1
A549 [8] = assay: Cytotoxicity against human A549 cells assessed as inhibition of cell growth after 48 hrs by MTT assay; format: functional, cell-based; settings: A549, 48 h; how it was run: as §1
A549 [9] = assay: Cytotoxicity against human A549 cells assessed as cell viability at 50 uM after 48 hrs by MTT assay relative to untreated control; format: functional; settings: A549, 48 h, read-out: Activity; how it was run: as §1
SK-N-SH [10] = assay: Cytotoxicity against human SK-N-SH cells assessed as cell viability at 25 uM after 48 hrs by MTT assay relative to untreated control; format: functional; settings: read-out: Activity; how it was run: as §1
SK-N-SH [11] = assay: Cytotoxicity against human SK-N-SH cells assessed as cell viability at 10 uM after 48 hrs by MTT assay relative to untreated control; format: functional; settings: read-out: Activity; how it was run: as §1
A549 [12] = assay: Cytotoxicity against human A549 cells assessed as cell viability at 25 uM after 48 hrs by MTT assay relative to untreated control; format: functional; settings: A549, 48 h, read-out: Activity; how it was run: as §1
SK-N-SH [13] = assay: Cytotoxicity against human SK-N-SH cells assessed as cell viability at 50 uM after 48 hrs by MTT assay relative to untreated control; format: functional; settings: read-out: Activity; how it was run: as §1
A549 [14] = assay: Cytotoxicity against human A549 cells assessed as cell viability at 10 uM after 48 hrs by MTT assay relative to untreated control; format: functional; settings: A549, 48 h, read-out: Activity; how it was run: as §1

Row | SMILES | viability at 0.1 µM (SK-N-SH [1]) | Activity (A549 [2]) | viability at 1 µM (SK-N-SH [3]) | IC50 (SK-N-SH [4]) | viability at 5 µM (A549 [5]) | viability at 5 µM (SK-N-SH [6]) | viability at 0.1 µM (A549 [7]) | IC50 (A549 [8]) | viability at 50 µM (A549 [9]) | viability at 25 µM (SK-N-SH [10]) | viability at 10 µM (SK-N-SH [11]) | viability at 25 µM (A549 [12]) | viability at 50 µM (SK-N-SH [13]) | viability at 10 µM (A549 [14])
1 | COc1cccc2c1C(=O)c1c(O)c3c(c(O)c1C2=O)C[C@@](O)(C(=O)CO)C[C@@H]3O[C@H]1C[C@H](N)[C@H](O)[C@H](C)O1 [DOXORUBICIN] | 72.5% | 65.33% | 60.8% | 19.9 µM | 33.9% | 51% | 76.6% | – | – | – | – | – | – | –
2 | O=C1c2nc3ccccc3cc2CN1C[C@@H](O)CN1CCN(c2ccccc2)CC1 | – | – | – | 16.2 µM | – | – | – | 54.8 µM | 74.7% | 69.1% | 76.8% | 81.8% | 49.4% | 90.7%
3 | O=C1c2nc3ccccc3cc2CN1CC(O)CN1CCN(c2ccccc2)CC1 (racemic) | – | – | – | 65.1 µM | – | – | – | 63.2 µM | 78.7% | 73.5% | 78.3% | 85.5% | 70.5% | 96.5%
4 | CC(=O)O[C@H](CN1CCN(c2ccccc2)CC1)CN1Cc2cc3ccccc3nc2C1=O | – | – | – | 67.8 µM | – | – | – | 72.7 µM | 83.3% | 84.2% | 95.5% | 85.6% | 79.3% | 98.4%
